ChEMBL document CHEMBL1629517, “Molecular properties prediction, synthesis and antimicrobial activity of some newer oxadiazole derivatives” (2010)
In brackets after ≈: the same amount, converted by molar mass.

Legend:
[1] = tested on: Staphylococcus aureus; test: Antibacterial activity against Staphylococcus aureus ATCC 25923 at 100 ug/ml after 24 hrs by disc-diffusion method; format: functional; settings: ATCC 25923, 24 h, read-out: IZ
[2] = tested on: Staphylococcus aureus; test: Antibacterial activity against Staphylococcus aureus ATCC 25923 at 200 ug/ml after 24 hrs by disc-diffusion method; format: functional; settings: ATCC 25923, 24 h, read-out: IZ
[3] = tested on: Bacillus subtilis; test: Antibacterial activity against Bacillus subtilis ATCC 6633 at 100 ug/ml after 24 hrs by disc-diffusion method; format: functional; settings: ATCC 6633, 24 h, read-out: IZ
[4] = tested on: Bacillus subtilis; test: Antibacterial activity against Bacillus subtilis ATCC 6633 at 200 ug/ml after 24 hrs by disc-diffusion method; format: functional; settings: ATCC 6633, 24 h, read-out: IZ
[5] = tested on: Escherichia coli; test: Antibacterial activity against Escherichia coli ATCC 25922 at 100 ug/ml after 24 hrs by disc-diffusion method; format: functional; settings: ATCC 25922, 24 h, read-out: IZ
[6] = tested on: Escherichia coli; test: Antibacterial activity against Escherichia coli ATCC 25922 at 200 ug/ml after 24 hrs by disc-diffusion method; format: functional; settings: ATCC 25922, 24 h, read-out: IZ
[7] = tested on: Pseudomonas aeruginosa; test: Antibacterial activity against Pseudomonas aeruginosa ATCC 27853 at 100 ug/ml after 24 hrs by disc-diffusion method; format: functional; settings: ATCC 27853, 24 h, read-out: IZ
[8] = tested on: Pseudomonas aeruginosa; test: Antibacterial activity against Pseudomonas aeruginosa ATCC 27853 at 200 ug/ml after 24 hrs by disc-diffusion method; format: functional; settings: ATCC 27853, 24 h, read-out: IZ
[9] = tested on: Staphylococcus aureus; test: Antibacterial activity against Staphylococcus aureus ATCC 25923 after 24 hrs by broth dilution technique; format: functional; settings: ATCC 25923, 24 h
Summary of the method: (§1)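 MIC by broth dilution: nutrient broth containing logarithmic two-fold serial dilutions of compound was inoculated with about 5 × 10⁵ c.f.u. of actively dividing bacteria.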

[10] = tested on: Bacillus subtilis; test: Antibacterial activity against Bacillus subtilis ATCC 6633 after 24 hrs by broth dilution technique; format: functional; settings: ATCC 6633, 24 h; summary of the method: as §1
[11] = tested on: Escherichia coli; test: Antibacterial activity against Escherichia coli ATCC 25922 after 24 hrs by broth dilution technique; format: functional; settings: ATCC 25922, 24 h; summary of the method: as §1
[12] = tested on: Pseudomonas aeruginosa; test: Antibacterial activity against Pseudomonas aeruginosa ATCC 27853 after 24 hrs by broth dilution technique; format: functional; settings: ATCC 27853, 24 h; summary of the method: as §1
[13] = tested on: Staphylococcus aureus; test: Antibacterial activity against Staphylococcus aureus ATCC 25923 after 18 to 24 hrs; format: functional
[14] = tested on: Bacillus subtilis; test: Antibacterial activity against Bacillus subtilis ATCC 6633 after 18 to 24 hrs; format: functional
[15] = tested on: Escherichia coli; test: Antibacterial activity against Escherichia coli ATCC 25922 after 18 to 24 hrs; format: functional
[16] = tested on: Pseudomonas aeruginosa; test: Antibacterial activity against Pseudomonas aeruginosa ATCC 27853 after 18 to 24 hrs; format: functional
[17] = tested on: Aspergillus niger; test: Antifungal activity against Aspergillus niger at 200 ug/ml after 48 hrs by agar diffusion method; format: functional; settings: read-out: IZ
Summary of the method: (§2)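 Agar well diffusion on Sabouraud agar (peptone 1 g, D-glucose 4 g, agar 2 g per 100 ml water, pH 5.7). Plates were lawned with a saline suspension of spores, excess was decanted, and plates were dried 1 h at 37 °C. Compounds in DMSO went into punched wells, and inhibition zones were measured against controls, with voriconazole as standard.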

[18] = tested on: Candida albicans; test: Antifungal activity against Candida albicans at 100 ug/ml after 48 hrs by agar diffusion method; format: functional; settings: read-out: IZ; summary of the method: as §2
[19] = tested on: Candida albicans; test: Antifungal activity against Candida albicans at 200 ug/ml after 48 hrs by agar diffusion method; format: functional; settings: read-out: IZ; summary of the method: as §2
[20] = tested on: Aspergillus niger; test: Antifungal activity against Aspergillus niger after 48 hrs; format: functional
[21] = tested on: Candida albicans; test: Antifungal activity against Candida albicans after 48 hrs; format: functional
[22] = tested on: Aspergillus niger; test: Antifungal activity against Aspergillus niger at 100 ug/ml after 3 to 4 days by agar diffusion method; settings: read-out: IZ

| MIC [9] [µg/mL] | MIC [10] [µg/mL] | MIC [11] [µg/mL] | MIC [12] [µg/mL] | SMILES | zone of inhibition at 100 µg/mL [1] [mm] | zone of inhibition at 200 µg/mL [2] [mm] | zone of inhibition at 100 µg/mL [3] [mm] | zone of inhibition at 200 µg/mL [4] [mm] | zone of inhibition at 100 µg/mL [5] [mm] | zone of inhibition at 200 µg/mL [6] [mm] | zone of inhibition at 100 µg/mL [7] [mm] | zone of inhibition at 200 µg/mL [8] [mm] | MBC [13] [µg/mL] | MBC [14] [µg/mL] | MBC [15] [µg/mL] | MBC [16] [µg/mL] | zone of inhibition at 200 µg/mL [17] [mm] | zone of inhibition at 100 µg/mL [18] [mm] | zone of inhibition at 200 µg/mL [19] [mm] | zone of inhibition at 100 µg/mL [22] [mm] | also measured |
| --- | --- | --- | --- | --- | --- | --- | --- | --- | --- | --- | --- | --- | --- | --- | --- | --- | --- | --- | --- | --- | --- |
| 12.5 (≈ 30.3 µM) | 25 (≈ 60.6 µM) | 12.5 (≈ 30.3 µM) | 25 (≈ 60.6 µM) | COc1cc(/C=C/C(=O)c2ccccc2)ccc1OCc1nnc(-c2ccccc2)o1 | 16 | 18 | 13 | 14 | 19 | 20 | 23 | 25 | 50 (≈ 121 µM) | 50 (≈ 121 µM) | 25 (≈ 60.6 µM) | 50 (≈ 121 µM) | 25 | 16 | 18 | 21 | MFC [20]: 25 µg/mL (≈ 60.6 µM); MIC [20]: 12.5 µg/mL (≈ 30.3 µM); MFC [21]: 25 µg/mL (≈ 60.6 µM); MIC [21]: 12.5 µg/mL (≈ 30.3 µM) |
| 12.5 (≈ 28 µM) | 6 (≈ 13.4 µM) | 12.5 (≈ 28 µM) | 25 (≈ 55.9 µM) | COc1cc(/C=C/C(=O)c2ccccc2)ccc1OCc1nnc(-c2ccc(Cl)cc2)o1 | 12 | 14 | 9 | 11 | 16 | 18 | 19 | 22 | 25 (≈ 55.9 µM) | 12.5 (≈ 28 µM) | 25 (≈ 55.9 µM) | 50 (≈ 112 µM) | 20 | 12 | 15 | 18 | MFC [20]: 25 µg/mL (≈ 55.9 µM); MIC [20]: 12.5 µg/mL (≈ 28 µM); MFC [21]: 50 µg/mL (≈ 112 µM); MIC [21]: 25 µg/mL (≈ 55.9 µM) |
| 6 (≈ 14.1 µM) | 6 (≈ 14.1 µM) | 6 (≈ 14.1 µM) | 12.5 (≈ 29.3 µM) | COc1cc(/C=C/C(=O)c2ccccc2)ccc1OCc1nnc(-c2ccc(C)cc2)o1 | 15 | 16 | 12 | 14 | 19 | 21 | 23 | 25 | 25 (≈ 58.6 µM) | 12.5 (≈ 29.3 µM) | 25 (≈ 58.6 µM) | 50 (≈ 117 µM) | 22 | 15 | 16 | 20 | MFC [21]: 25 µg/mL (≈ 58.6 µM); MIC [21]: 12.5 µg/mL (≈ 29.3 µM) |
| 6 (≈ 14 µM) | 6 (≈ 14 µM) | 6 (≈ 14 µM) | 6 (≈ 14 µM) | COc1cc(/C=C/C(=O)c2ccccc2)ccc1OCc1nnc(-c2ccccc2O)o1 | 17 | 19 | 15 | 16 | 20 | 22 | 25 | 27 | 12.5 (≈ 29.2 µM) | 12.5 (≈ 29.2 µM) | 12.5 (≈ 29.2 µM) | 12.5 (≈ 29.2 µM) | 25 | 18 | 20 | 22 | MFC [20]: 12.5 µg/mL (≈ 29.2 µM); MIC [20]: 6 µg/mL (≈ 14 µM); MFC [21]: 12.5 µg/mL (≈ 29.2 µM); MIC [21]: 6 µg/mL (≈ 14 µM) |
| 12.5 (≈ 26.2 µM) | 12.5 (≈ 26.2 µM) | 12.5 (≈ 26.2 µM) | 12.5 (≈ 26.2 µM) | COc1ccc(C(=O)/C=C/c2ccc(OCc3nnc(-c4ccc(Cl)cc4)o3)c(OC)c2)cc1 | 14 | 15 | 12 | 13 | 17 | 19 | 22 | 24 | 50 (≈ 105 µM) | 50 (≈ 105 µM) | 100 (≈ 210 µM) | 100 (≈ 210 µM) | 21 | 16 | 17 | 19 | MFC [20]: 50 µg/mL (≈ 105 µM); MIC [20]: 12.5 µg/mL (≈ 26.2 µM) |
| 25 (≈ 54 µM) | 12.5 (≈ 27 µM) | 25 (≈ 54 µM) | 25 (≈ 54 µM) | COc1cc(/C=C/C(=O)c2ccc(O)cc2)ccc1OCc1nnc(-c2ccc(Cl)cc2)o1 | 13 | 15 | 11 | 13 | 16 | 18 | 22 | 23 | 100 (≈ 216 µM) | 25 (≈ 54 µM) | 50 (≈ 108 µM) | 100 (≈ 216 µM) | 21 | 14 | 17 | 18 | MFC [21]: 25 µg/mL (≈ 54 µM); MIC [21]: 12.5 µg/mL (≈ 27 µM) |
| 25 (≈ 52.8 µM) | 12.5 (≈ 26.4 µM) | 50 (≈ 106 µM) | 12.5 (≈ 26.4 µM) | COc1cc(/C=C/C(=O)c2ccc(O)cc2)ccc1OCc1nnc(-c2ccc([N+](=O)[O-])cc2)o1 | 12 | 13 | 10 | 11 | 15 | 17 | 21 | 23 | 50 (≈ 106 µM) | 50 (≈ 106 µM) | 100 (≈ 211 µM) | 100 (≈ 211 µM) | 19 | 13 | 15 | 17 | MFC [20]: 100 µg/mL (≈ 211 µM); MIC [20]: 25 µg/mL (≈ 52.8 µM) |
| 25 (≈ 56.5 µM) | 12.5 (≈ 28.3 µM) | 12.5 (≈ 28.3 µM) | 25 (≈ 56.5 µM) | COc1cc(/C=C/C(=O)c2ccc(O)cc2)ccc1OCc1nnc(-c2ccc(C)cc2)o1 | 15 | 17 | 12 | 14 | 19 | 20 | 23 | 25 | 50 (≈ 113 µM) | 25 (≈ 56.5 µM) | 25 (≈ 56.5 µM) | 100 (≈ 226 µM) | 23 | 15 | 17 | 20 | MFC [21]: 100 µg/mL (≈ 226 µM); MIC [21]: 25 µg/mL (≈ 56.5 µM) |
|  |  |  |  | C[C@@H](c1ncncc1F)[C@](O)(Cn1cncn1)c1ccc(F)cc1F [VORICONAZOLE] |  |  |  |  |  |  |  |  |  |  |  |  | 30 | 24 | 26 | 28 | MFC [20]: 12.5 µg/mL (≈ 35.8 µM); MIC [20]: 6 µg/mL (≈ 17.2 µM); MFC [21]: 12.5 µg/mL (≈ 35.8 µM); MIC [21]: 6 µg/mL (≈ 17.2 µM) |

| SMILES | MIC [9] [µg/mL] | MIC [10] [µg/mL] | MIC [11] [µg/mL] | MIC [12] [µg/mL] | zone of inhibition at 100 µg/mL [1] [mm] | zone of inhibition at 200 µg/mL [2] [mm] | zone of inhibition at 100 µg/mL [3] [mm] | zone of inhibition at 200 µg/mL [4] [mm] | zone of inhibition at 100 µg/mL [5] [mm] | zone of inhibition at 200 µg/mL [6] [mm] | zone of inhibition at 100 µg/mL [7] [mm] | zone of inhibition at 200 µg/mL [8] [mm] | MBC [13] [µg/mL] | MBC [14] [µg/mL] | MBC [15] [µg/mL] | MBC [16] [µg/mL] | zone of inhibition at 200 µg/mL [17] [mm] | zone of inhibition at 100 µg/mL [18] [mm] | zone of inhibition at 200 µg/mL [19] [mm] | zone of inhibition at 100 µg/mL [22] [mm] | also measured |
| --- | --- | --- | --- | --- | --- | --- | --- | --- | --- | --- | --- | --- | --- | --- | --- | --- | --- | --- | --- | --- | --- |
| O=C(O)c1cn(C2CC2)c2cc(N3CCNCC3)c(F)cc2c1=O [CIPROFLOXACIN] | 6 (≈ 18.1 µM) | 6 (≈ 18.1 µM) | 6 (≈ 18.1 µM) | 6 (≈ 18.1 µM) | 23 | 24 | 21 | 22 |  | 27 | 32 | 33 | 12.5 (≈ 37.7 µM) | 12.5 (≈ 37.7 µM) | 12.5 (≈ 37.7 µM) | 12.5 (≈ 37.7 µM) |  |  |  |  |  |
